From ChEMBL document CHEMBL1126270, “Synthesis of 3-[(2,3-dihydro-1,1,3-trioxo-1,2-benzisothiazol-2-yl)alkyl] 1,4-dihydropyridine-3,5-dicarboxylate derivatives as calcium channel modulators” (J Med Chem, 1992) come the findings set out here.

For assay [1], the species on record is Oryctolagus cuniculus. Put plainly: Inhibition of electrically stimulated rabbit left atria contraction. The class given is functional. An outline of the steps: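 Rabbit left atria electrically driven (1 Hz, 10 ms, twice threshold voltage), equilibrated 1–1.5 h. Compounds added cumulatively (10^-10–10^-6 M), diluted from DMSO stocks into Krebs–Henseleit, final DMSO <0.1%. Isometric force recorded; IC50 from contractile force relative to initial control values, with 95% confidence limits.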

Assay [2] is filed under the species Oryctolagus cuniculus. As to the kind of experiment: Recovery of the initial contraction of rabbit aortic strips, blocked at 10e-7 M concentration. The following applies: Aorta.
The species named for assay [3] is Rattus norvegicus. As to the kind of experiment: Reducing systolic blood pressure in spontaneously hypertensive rats. The conditions noted are these: Artery. It counts as functional. The procedure, abridged:
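Conscious SHR trained 2 weeks, warmed at 31 ± 1 °C for 2 h; tail plethysmography SBP, mean of five readings; only rats above 170 mmHg used. After 24 h fasting, 20 mg/kg by gavage in 20% PEG-400/0.5% methylcellulose (10 mL/kg); SBP change read 1 h post-dose, n = 12.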

The species named for assay [4] is Rattus norvegicus. As to the kind of experiment: Duration of action in spontaneously hypertensive rats. The class given is functional. The procedure, abridged: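 Anesthetized (pentobarbitone 70 mg/kg ip) Okamoto SHR, 290 ± 30 g; carotid pressure, femoral vein dosing. Cumulative increasing iv bolus doses of 1, 3, 6, 10, 20, 30 µg/kg in PEG-400 (0.1 mL/kg), each recorded 15 min; ED25 for lowering SBP and DBP and duration of hypotensive action estimated.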

The species named for assay [5] is Rattus norvegicus. Put plainly: Compound evaluated for reducing diastolic blood pressure spontaneously hypertensive rats. The following applies: Artery. It counts as functional. The procedure, abridged:
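Male SHR (Okamoto strain, 290 ± 30 g) under sodium pentobarbitone anaesthesia (70 mg/kg ip) with tracheal cannulation. Arterial pressure recorded from the left carotid artery. Bolus iv via right femoral vein in PEG-400 (0.1 mL/kg), cumulative doses of 1, 3, 6, 10, 20 and 30 μg/kg, each followed for 15 min. ED25 for lowering diastolic pressure estimated.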

For assay [6], the system named is Rattus norvegicus. As to the kind of experiment: Systolic blood pressure after administration of a single oral dose (20 mg/kg). The class given is functional. The procedure, abridged:
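Conscious SHR trained for 2 weeks; systolic pressure by tail plethysmography after 2 h at 31 ± 1 °C, each reading the mean of five determinations. Only rats with basal >170 mmHg were used. After 24 h fasting, dosed by gavage in 20% PEG-400 in 0.5% aqueous methylcellulose (10 mL/kg). % change from basal at 1 h; mean ± SE, n = 12.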

The species entered for assay [7] is Oryctolagus cuniculus. Put plainly: Compound was tested in vitro for its effect on maximum contractile force in rabbit aorta strips. The class given is functional. An outline of the steps:
(§1)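 Rabbit aortic strips, after equilibration in Ca2+-free Krebs, switched to buffer with 10 mM K+. Repeated 1.5 mM Ca2+ pulses until reproducible. Increasing compound concentrations each given 10 min before a further 1.5 mM Ca2+ pulse. Maximum contractile force (mg) taken as vasoconstrictor effect; data as mean ± SEM at 10^-6 M.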

The species named for assay [8] is Oryctolagus cuniculus. Put plainly: Maximum contractile force in rabbit aorta strips. The class given is functional. An outline of the steps:
as §1

Assay [9] is filed under the species Oryctolagus cuniculus. Put plainly: Compound was evaluated for contraction on Electrically driven Rabbit left atria. at 10e-7 M. It counts as functional.
For assay [10], the species on record is Rattus norvegicus. Put plainly: Compound evaluated for reducing diastolic blood pressure in normotensive rats. The class given is functional, Artery.
The subject of assay [11] is Rattus norvegicus. As to the kind of experiment: Effect (iv, 100 ug/kg) on systolic blood pressure in anesthetized normotensive rat. It counts as functional, Artery. The procedure, abridged:
(§2)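 Male Wistar rats, 290 ± 30 g, pentobarbitone anesthesia (70 mg/kg ip), tracheal cannulation. Carotid arterial pressure recorded, dosing via femoral vein. Bolus iv of 0.1 mg/kg in PEG-400 (0.1 mL/kg); effects recorded continuously for 15 min; peak rise in mmHg above basal.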

For assay [12], the species on record is Oryctolagus cuniculus. Put plainly: Compound was evaluated for contraction on Electrically driven Rabbit left atria. at 10e-8 M. The class given is functional.
The species entered for assay [13] is Oryctolagus cuniculus. Put plainly: Blockade of calcium-evoked contractions evaluated in depolarized rabbit aortic strips. The class given is functional. The following applies: Aorta. An outline of the steps: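 Male New Zealand rabbit thoracic aorta, helicoidal strips, 2.5 g preload, Krebs–bicarbonate, 37 °C, 95% O2/5% CO2, pH 7.4. After 1 h equilibration, depolarized with 35 mM K+; 1.5 mM Ca2+ added 10 min later, repeated until reproducible. Compound at increasing concentrations from 20 min before and during Ca2+ addition; responses normalized to initial tension; IC50 by Finney method.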

Assay [14] concerns Rattus norvegicus. As to the kind of experiment: Effect (iv, 100 ug/kg) on diastolic blood pressure in anesthetized normotensive rat. It counts as functional, Artery. An outline of the steps:
as §2

The species entered for assay [15] is Oryctolagus cuniculus. Put plainly: Compound was evaluated for contraction on Electrically driven Rabbit left atria. at 10e-6 M. It counts as functional.
The species named for assay [16] is Rattus norvegicus. As to the kind of experiment: Compound evaluated for reducing diastolic blood pressure normotensive rats. The class given is functional, Artery.

In turn, `COC(=O)C1=C(C)NC(C)=C(C(=O)OC)C1c1ccccc1[N+](=O)[O-]` [NIFEDIPINE] gave an IC50 in the assay filed under Oryctolagus cuniculus [1] of 113 nM. Besides, the Recovery in the assay filed under Oryctolagus cuniculus [2] came to 71.6%. Also, the results for the ED25 in the assay listed under Rattus norvegicus [3] and in the assay filed under Rattus norvegicus [5] were 0.033 mg/kg and 0.031 mg/kg, respectively. This molecule also returned a Duration in the assay filed under Rattus norvegicus [4] of 3 min. Besides, the SBP change in the assay with Rattus norvegicus [6] came to 35%.
Consider `CC1=NC(C)=C(C(=O)OCCN2C(=O)c3ccccc3S2(=O)=O)C(c2cccc([N+](=O)[O-])c2)/C1=C(\O)OCC1CCCCO1` (configuration not stated), for which the Max contractile activity in the assay listed under Oryctolagus cuniculus [7] stood at 1940 mg. Further, the Max contractile force in the assay filed under Oryctolagus cuniculus [8] stood at 1940 mg. The Contraction in the assay listed under Oryctolagus cuniculus [9] is 129.6%; in the assay filed under Oryctolagus cuniculus [12], 114%; in the assay filed under Oryctolagus cuniculus [15], 141.2%. Further, the DBP change in the assay listed under Rattus norvegicus [10] is on record as 40%. The SBP in the assay on Rattus norvegicus [11] is 58.1. The IC50 in the assay listed under Oryctolagus cuniculus [13] is more than 1000 nM. In addition, the DBP with Rattus norvegicus [14] is recorded as 40.
Turning to `COC(=O)C1=C(C)NC(C)=C([N+](=O)[O-])C1c1ccccc1C(F)(F)F` (configuration not stated), the Max contractile force in the assay filed under Oryctolagus cuniculus [8] came to 2570 mg. The Contraction came to 232.2% in the assay filed under Oryctolagus cuniculus [9], 97.8% in the assay filed under Oryctolagus cuniculus [12] and 471.4% in the assay filed under Oryctolagus cuniculus [15]. In the assay with Rattus norvegicus [11], the SBP was found to be 100. Besides, the DBP with Rattus norvegicus [14] came to 53.3. Also, the DBP change in the assay filed under Rattus norvegicus [16] amounted to 53.3%.
